# Screening results: PubChem, several laboratories
# A selection: hits, their analogues and other compounds. The true share with any hit is near 9.6%.
# L major viab = Leishmania major promastigote growth inhibition, primary screen; AID 1063, 2008; Leishmania major promastigotes, resazurin fluorescence viability; inhibition, % at 10 µM; 9% of 200,000 active; in the data active = inhibition above about 50%;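 note: promastigotes grown with compound for 44 hours at 28 °C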
# Ba/F3 V617F tox = reduced viability of JAK2V617F-dependent Ba/F3 cells, primary screen, JAK2V617F inhibitor project, cell-based, Ba/F3 EpoR-JAK2V617F, luminescence. 1.1% of 220,000 active. inhibition, % at 5.6 µM. ATP luminescence;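 active = inhibition above the campaign mean plus 3 SD over all tested compounds, cut at about 24% in these data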;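 note: cytokine-independent growth of Ba/F3 cells driven by EpoR plus mutant JAK2; 0% = DMSO-treated cells and 100% = JAK inhibitor I control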
# BaF3 parental = parental Ba/F3 cell viability inhibition, counter-screen for JAK2V617F inhibitor project, murine pro-B, CellTiter-Glo luminescence; inhibition, % at 5.6 µM; CellTiter-Glo ATP luminescence; AID 1486, 2009; 1.1% of 220,000 active;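 active = inhibition above a per-campaign cutoff, the mean inhibition of all tested compounds plus 3 SD, cut at about 27% in these data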;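 note: 0% = DMSO wells and 100% = JAK Inhibitor I control wells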
# MT stabilizer = microtubule stabilizers in HeLa cells, primary screen, imaging, high-content imaging; HeLa tubulin immunostaining HCS, 24 h; share of cells brighter than vehicle mean+2SD; % tubulin-high responders, % at 10 µM; 0.83% of 200,000 active; AID 2205, 2009;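 active = plate Z-score above 3 for both tubulin-high and condensed-nucleus cell shares, with cell loss under 80%, at 10 µM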;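 note: anti alpha tubulin signal scored within the nucleus-defined area of each cell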
# b-catenin transl = modulators of beta-catenin nuclear translocation, primary screen, imaging, HeLa cells, immunofluorescence, high-content; nuclear translocation activity, % at 5 µM; 0.3% of 190,000 active;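 active = nuclear translocation activity above 50% at 5 µM, with a well cell count of 50 or more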;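 note: per-cell ratio of nuclear to cytoplasmic median beta-catenin stain intensity; plate controls were DMSO negative control for no effect and GSK-3 inhibitor IX positive control for full effect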
#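 test system = HeLa cells, endogenous beta-catenin | dosing = single 5 µM dose plus 0.02–20 µM confirmation series | times = compound treatment 24 h, 37°C, 5% CO2 | technique = beta-catenin immunofluorescence imaging with DAPI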
# APP transl inh = inhibitors of APP translation via 5'UTR reporter, primary screen, APP 5'UTR luciferase, SH-SY5Y cells; 0.82% of 190,000 active; AID 1285, 2008; SH-SY5Y APP 5'UTR-luciferase reporter, luminescence; inhibition, % at 2 µM;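 active = inhibition above a set limit, derived from the sample mean plus 3 SD, cut at about 45% in these data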
# An asterisk follows results filed as active; nt = not tested or not shown.
SMILES,L major viab,Ba/F3 V617F tox,BaF3 parental,MT stabilizer,b-catenin transl,APP transl inh
S=C(c1ccc(-c2cc(Cl)ccc2Cl)o1)N1CCCCC1,54*,-3,0,3,nt,-13
Cc1cccc(NC(=S)NCC(c2cccnc2)N(C)C)c1C (centres undefined),-7,-2,5,5,4,9
O=C(CC1C(=O)N(c2ccccc2)C(=S)N1c1ccccc1)c1ccccc1 (centres undefined),37,2,13,5,0,-1
CCOC(=O)N1CCC(N2CCCC(C(=O)c3ccc4cc(OC)ccc4c3)C2)CC1 (centres undefined),98*,-3,2,1,3,6
COc1ccc(-c2c(S(=O)(=O)c3ccccc3)cnn2-c2ccccc2)cc1,59*,3,3,3,2,-17
O=C(NCCc1c[nH]c2ccccc12)C(=O)NCC(c1ccco1)N1CCN(c2ccc(F)cc2)CC1 (centres undefined),-3,0,7,2,2,-17
COc1ccc(-c2nn(-c3ccccc3)cc2/C=N/NC(=O)c2cccc(S(=O)(=O)Nc3ccccc3Cl)c2)cc1,81*,-2,1,2,2,-45
O=S(=O)([N-]c1nc2ccccc2nc1-n1cc[n+](Cc2ccccc2)c1)c1ccccc1,nt,3,0,nt,0,nt
Cc1c(N=C2NC(=O)/C(=C/c3cccc([N+](=O)[O-])c3)S2)c(=O)n(-c2ccccc2)n1C,89*,-2,3,2,13,12
Nc1c2c(nc3ccccc13)CCCC2,36,-1,4,3,nt,-12
COc1ccc(C(=O)N=c2sc3c(C)ccc(OC)c3n2C)cc1,2,-4,2,11,0,-80
COc1cc(OC)c(NC(=O)c2c(-c3ccccc3)noc2C)cc1Cl,94*,0,2,3,-4,25
Cc1ccc(C)c(CSCC(=O)NCc2cccs2)c1,-7,0,4,3,-3,0
O=C(CCNc1ccc(Cc2ccncc2)cc1)c1cccc([N+](=O)[O-])c1,95*,3,9,2,-2,-17
Cc1ccc(C)c(N(CC(=O)NN=C2CCN(C)CC2)S(=O)(=O)c2ccccc2)c1,68*,1,-1,3,1,-40
O=C(CCN1CCc2ccccc2C1)Nc1ccc(F)cc1,3,4,4,6,nt,-2
Cc1cc(N2CCCC2)ccc1/C=N/n1cnnc1,67*,6,8,2,11,-11
COc1ccccc1NC(=O)N(Cc1cc2cc(OC)c(OC)cc2[nH]c1=O)CC1CCCO1 (centres undefined),-4,2,10,1,-8,2
Nc1nc(SCC(=O)NC2CCCc3ccccc32)n[nH]1 (centres undefined),-1,2,2,2,-1,4
O=C(NC1CCCCC1)C(c1ccc(F)cc1)N(CCc1ccccc1)C(=O)CN1C(=O)c2ccccc2S1(=O)=O (centres undefined),50*,-4,5,3,-1,15
CC(=O)c1ccc(NC(=S)N(CCCN(C)C)Cc2ccccc2)cc1,nt,-5,2,nt,0,nt
Cc1ccc(SCc2[nH]nc3c2C(c2ccc(C)o2)C(C#N)=C(N)O3)cc1 (centres undefined),86*,2,3,4,0,-4
O=C(N/N=C/c1cc([N+](=O)[O-])ccc1O)C12CC3CC(CC(C3)C1)C2,97*,-3,2,5,4,14
C(#CCN1CCCC1)CC(c1ccccc1)c1ccccc1,100*,1,3,2,-1,-15
Cc1ccc(-c2ccc(/C=N/O)o2)cc1[N+](=O)[O-],16,2,2,3,-2,-19
CCOC(=O)N1CCN(C(=O)c2cnn3c(C(F)F)cc(-c4ccc(C)cc4)nc23)CC1,0,0,2,4,-1,7
CCC(C)(C)C1CCc2nc3ccccc3c(C(=O)OC(C)C(=O)Nc3c(C)n(C)n(-c4ccccc4)c3=O)c2C1 (centres undefined),84*,-2,7,4,-2,-2
O=C(CC1CCCCC1)NCCCN1CCOCC1,37,-2,0,2,-3,-10
